Assay results reported in ChEMBL document CHEMBL4028840, “6-Nitro-2,3-dihydroimidazo[2,1-b][1,3]thiazoles: Facile synthesis and comparative appraisal against tuberculosis and neglected tropical diseases” (Bioorg Med Chem Lett, 2017).
pIC50: −log10 of the molar value. In brackets after ≈: the same amount, converted by molar mass.

How the values were obtained:
[1] = test system: Vero; test: Cytotoxicity against African green monkey Vero cells after 72 hrs by MTS/PMS assay; type: cell-based; details: Chlorocebus sabaeus
In short: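 VERO mammalian cells exposed for 72 h. Cytotoxicity IC50 comes from a single test.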

[2] = test system: Trypanosoma cruzi; test: Anti-parasitic activity against Trypanosoma cruzi Tulahuen CL2 infected in human MRC5 cells after 7 days by chlorophenol red […]-D-galactopyranoside dye based assay; type: functional, cell-based
In short: (§1)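 IC50 for growth inhibition of L. infantum, T. cruzi and T. brucei parasites, or for cytotoxicity toward human lung fibroblasts (MRC-5). Values are means of two or more independent experiments.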

[3] = test system: Mycobacterium tuberculosis; test: Anti-tubercular activity against Mycobacterium tuberculosis H37Rv ATCC 27294 after 10 days under hypoxic condition by low-oxygen recovery assay; type: functional
In short: (§2)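 M. tuberculosis H37Rv MIC measured in two assays: aerobic growth by MABA and hypoxic exposure by LORA. Each value is the mean of ≥2 independent determinations.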

[4] = test system: Leishmania infantum; test: Anti-parasitic activity against Leishmania infantum MHOM/MA(BE)/67 amastigotes infected in mouse primary peritoneal macrophages after 5 days by giemsa staining based microscopic method; type: functional; in short: as §1
[5] = Cytotoxicity against human MRC5 SV2 cells after 72 hrs by resazurin dye based fluorescence assay; type: cell-based; in short: as §1
[6] = test system: Mycobacterium tuberculosis; test: Anti-tubercular activity against Mycobacterium tuberculosis H37Rv ATCC 27294 after 7 days under aerobic condition by microplate alamar blue assay; type: functional; in short: as §2
[7] = test system: Trypanosoma brucei brucei; test: Anti-parasitic activity against Trypanosoma brucei brucei Squib-427 after 72 hrs by resazurin dye based fluorescence assay; type: functional; in short: as §1
[8] = Trypanosoma cruzi, Tulahuen CL2, MRC5, 168 h
[9] = Mycobacterium tuberculosis, H37Rv ATCC 27294, 240 h, read-out: MIC
[10] = Leishmania infantum, MHOM/MA(BE)/67, 120 h
[11] = Mycobacterium tuberculosis, H37Rv ATCC 27294, 168 h, read-out: MIC
[12] = Trypanosoma brucei, Squib-427, 72 h

SMILES	pIC50 [1]	pIC50 [2, 8]	MIC [3, 9]	pIC50 [4, 10]	pIC50 ([5]; Homo sapiens, MRC-5 SV2, 72 h)	MIC [6, 11]	pIC50 [7, 12]	pIC50 [2]	MIC [3]	MIC [6]	pIC50 [7]	pIC50 [4]	pIC50 ([5]; mrc5 sv2)
CC1(COc2ccc(Oc3ccccc3)cc2)Cn2cc([N+](=O)[O-])nc2S1(=O)=O (configuration not stated)	< 3.89	6.34	> 128 µM	4.26	4.35	> 128 µM	5.42	–	–	–	–	–	–
CC1(COCc2ccc(-c3ccc(F)cc3)cc2)Cn2cc([N+](=O)[O-])nc2S1 (configuration not stated)	–	6.82	> 64 µM	< 4.19	< 4.19	1.5 µM (≈ 0.599 µg/mL)	< 4.19	–	–	–	–	–	–
CC1(COCc2ccc(OC(F)(F)F)cc2)Cn2cc([N+](=O)[O-])nc2[S+]1[O-] (stereo in doubt; 19)	–	–	–	–	–	> 128 µM	–	5.52	–	–	–	–	–
CC1(COc2ccc(OC(F)(F)F)cc2)Cn2nc([N+](=O)[O-])nc2[S+]1[O-] (configuration not stated)	4.01	5.92	90 µM (≈ 35.3 µg/mL)	6.05	6.13	9.3 µM (≈ 3.65 µg/mL)	5.52	–	–	–	–	–	–
CC1(COc2ccc(Oc3ccccc3)cc2)Cn2cc([N+](=O)[O-])nc2S1 (configuration not stated)	< 3.89	6.85	5.3 µM (≈ 2.03 µg/mL)	< 4.19	< 4.19	0.76 µM (≈ 0.291 µg/mL)	< 4.19	–	–	–	–	–	–
CC1(COCc2ccc(OC(F)(F)F)cc2)Cn2c([N+](=O)[O-])cnc2S1 (configuration not stated)	4.35	5.14	59 µM (≈ 23 µg/mL)	< 4.19	4.33	55 µM (≈ 21.4 µg/mL)	4.66	–	–	–	–	–	–
CC1(COCc2ccc(-c3ccc(OC(F)(F)F)cc3)cc2)Cn2cc([N+](=O)[O-])nc2S1 (configuration not stated)	–	6.85	> 64 µM	4.25	< 4.19	1.4 µM (≈ 0.652 µg/mL)	5.55	–	–	–	–	–	–
CC1(COc2ccc(OC(F)(F)F)cc2)Cn2cc([N+](=O)[O-])nc2[S+]1[O-] (stereo in doubt; 37)	< 3.89	5.64	–	< 4.19	< 4.19	–	< 4.19	–	>128 µM	>128 µM	–	–	–
CC1(CO)Cn2cc([N+](=O)[O-])nc2S1 (configuration not stated)	–	–	> 128 µM	–	–	10 µM (≈ 2.15 µg/mL)	–	–	–	–	–	–	–
CC1(COc2ccc(Oc3ccccc3)cc2)Cn2cc([N+](=O)[O-])nc2[S+]1[O-] (stereo in doubt; 39)	< 3.89	–	–	4.26	4.28	–	–	6.72	>128 µM	–	6.44	–	–
CC1(COCc2ccc(OC(F)(F)F)cc2)Cn2cc([N+](=O)[O-])nc2[S+]1[O-] (stereo in doubt; 18)	–	5.80	> 128 µM	< 4.19	< 4.19	–	< 4.19	–	–	–	–	–	–
CC1(COc2ccc(-c3ccc(C(F)(F)F)cc3)cc2)Cn2cc([N+](=O)[O-])nc2S1 (configuration not stated)	< 3.89	7.46	46 µM (≈ 20 µg/mL)	< 4.19	< 4.19	0.12 µM (≈ 0.0523 µg/mL)	4.28	–	–	–	–	–	–
CC1(COc2ccc(OC(F)(F)F)cc2)Cn2cc([N+](=O)[O-])nc2[S+]1[O-] (stereo in doubt; 38)	–	–	–	–	–	–	–	5.77	58 µM (≈ 22.7 µg/mL)	26 µM (≈ 10.2 µg/mL)	4.39	–	–
CC1(COc2ccc(OC(F)(F)F)cc2)Cn2nc([N+](=O)[O-])nc2S1(=O)=O (configuration not stated)	4.34	5.89	27 µM (≈ 11 µg/mL)	5.89	6.38	2.2 µM (≈ 0.898 µg/mL)	5.68	–	–	–	–	–	–
CC1(COc2ccc(OC(F)(F)F)cc2)Cn2cc([N+](=O)[O-])nc2S1 (configuration not stated)	< 3.89	6.42	10 µM (≈ 3.75 µg/mL)	< 4.19	< 4.19	0.49 µM (≈ 0.184 µg/mL)	< 4.19	–	–	–	–	–	–
O=[N+]([O-])c1cn2c(n1)SC(COCc1ccc(OC(F)(F)F)cc1)C2 (configuration not stated)	< 3.89	6.06	15 µM (≈ 5.63 µg/mL)	4.19	< 4.19	4.4 µM (≈ 1.65 µg/mL)	< 4.19	–	–	–	–	–	–
CC1(COc2ccc(Oc3ccccc3)cc2)Cn2cc([N+](=O)[O-])nc2[S+]1[O-] (stereo in doubt; 40)	–	–	–	–	–	> 128 µM	–	6.12	25 µM (≈ 9.99 µg/mL)	–	6.01	4.38	4.29
O=[N+]([O-])c1cn2c(n1)OC(COc1ccc(Oc3ccccc3)cc1)C2 (configuration not stated)	< 3.89	5.51	> 128 µM	5.47	4.72	0.96 µM (≈ 0.339 µg/mL)	< 4.19	–	–	–	–	–	–
CC1(COc2ccc(OC(F)(F)F)cc2)Cn2nc(Br)nc2S1 (configuration not stated)	4.05	5.21	> 128 µM	< 4.19	4.38	24 µM (≈ 9.85 µg/mL)	4.47	–	–	–	–	–	–
CC1(COc2ccc(Oc3ccccc3)cc2)Cn2cc([N+](=O)[O-])nc2O1 (configuration not stated)	–	5.72	24 µM (≈ 8.82 µg/mL)	–	< 4.19	0.79 µM (≈ 0.29 µg/mL)	4.55	–	–	–	–	–	–
CC1(COCc2ccc(OC(F)(F)F)cc2)Cn2cc([N+](=O)[O-])nc2S1(=O)=O (configuration not stated)	–	6.01	21 µM (≈ 8.85 µg/mL)	< 4.19	< 4.19	> 128 µM	< 4.19	–	–	–	–	–	–
CC1(COc2ccc(-c3ccc(F)cc3)cc2)Cn2cc([N+](=O)[O-])nc2S1 (configuration not stated)	< 3.89	6.68	> 64 µM	< 4.19	< 4.19	0.21 µM (≈ 0.0809 µg/mL)	< 4.19	–	–	–	–	–	–
O=[N+]([O-])c1cn2c(n1)SC(COc1ccc(OC(F)(F)F)cc1)C2 (configuration not stated)	< 3.89	6.07	8.2 µM (≈ 2.96 µg/mL)	< 4.19	< 4.19	4.5 µM (≈ 1.63 µg/mL)	< 4.19	–	–	–	–	–	–
CC1(COCc2ccc(Oc3ccccc3)cc2)Cn2c([N+](=O)[O-])cnc2S1 (configuration not stated)	–	4.72	> 128 µM	4.26	< 4.19	> 128 µM	4.28	–	–	–	–	–	–
C[C@@]1(COCc2ccc(OC(F)(F)F)cc2)Cn2cc([N+](=O)[O-])nc2S1	4.28	5.80	51 µM (≈ 19.9 µg/mL)	< 4.19	< 4.19	6.1 µM (≈ 2.38 µg/mL)	< 4.19	–	–	–	–	–	–
CC1(COCc2ccc(-c3ccc(C(F)(F)F)cc3)cc2)Cn2cc([N+](=O)[O-])nc2S1 (configuration not stated)	–	7.40	> 64 µM	4.25	< 4.19	1.1 µM (≈ 0.494 µg/mL)	5.96	–	–	–	–	–	–
CC1(COc2ccc(OC(F)(F)F)cc2)Cn2cc([N+](=O)[O-])nc2S1(=O)=O (configuration not stated)	< 3.89	5.74	15 µM (≈ 6.11 µg/mL)	< 4.19	< 4.19	14 µM (≈ 5.7 µg/mL)	< 4.19	–	–	–	–	–	–
O=[N+]([O-])c1cn2c(n1)SC(COc1ccc(Oc3ccccc3)cc1)C2 (configuration not stated)	< 3.89	5.80	29 µM (≈ 10.7 µg/mL)	4.25	4.25	> 128 µM	4.96	–	–	–	–	–	–
